Assay results collected from several papers.
Target: NUAK family SNF1-like kinase 2 (NUAK2, Homo sapiens, UniProt Q9H093)
One construct used (Q9H093 1-628): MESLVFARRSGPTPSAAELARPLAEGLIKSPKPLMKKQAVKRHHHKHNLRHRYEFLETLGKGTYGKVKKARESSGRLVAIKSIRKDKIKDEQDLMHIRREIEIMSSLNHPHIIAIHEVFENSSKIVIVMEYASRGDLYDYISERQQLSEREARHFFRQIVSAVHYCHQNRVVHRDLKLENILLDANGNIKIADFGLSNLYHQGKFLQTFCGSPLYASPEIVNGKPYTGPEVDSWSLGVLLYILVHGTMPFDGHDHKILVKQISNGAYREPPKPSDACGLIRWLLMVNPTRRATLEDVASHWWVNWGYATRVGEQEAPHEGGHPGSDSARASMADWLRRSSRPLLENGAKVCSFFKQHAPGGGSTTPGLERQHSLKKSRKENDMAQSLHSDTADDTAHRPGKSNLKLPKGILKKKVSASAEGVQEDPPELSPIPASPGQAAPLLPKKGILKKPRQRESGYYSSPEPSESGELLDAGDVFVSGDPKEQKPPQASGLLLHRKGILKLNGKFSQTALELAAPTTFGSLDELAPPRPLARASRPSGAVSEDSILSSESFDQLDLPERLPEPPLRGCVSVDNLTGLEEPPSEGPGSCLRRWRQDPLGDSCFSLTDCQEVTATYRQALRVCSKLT

| Structure (SMILES) | effect on | mode | method | concentration | quantity | result |
| --- | --- | --- | --- | --- | --- | --- |
| COc1ccc2oc(-c3ccc4nc(N)oc4c3)c/c(=N\c3ccccc3NC(=O)CCN)c2c1 | binding | – | – | 1 µM | remaining binding | 93% |
| C[C@]1(O)CCCN(c2nc(Nc3ccc(S(=O)(=O)N[C@H]4CC[C@H](CN5CCN(c6ccc(C7CCC(=O)NC7=O)cc6F)CC5)CC4)cc3Cl)ncc2C(F)(F)F)C1 (stereo partly drawn) | binding | – | competition with immobilised ligand | 1 µM | remaining binding | 49% |
| CC(C)S(=O)(=O)c1ccc2nccc(Nc3ccc4sc(C5CCCC5)nc4c3)c2c1 | enzyme activity | inhibitor | – | 1 µM | activity vs control | 121% |
| CNS(=O)(=O)c1ccc(Nc2ncc(C(F)(F)F)c(N3CCC[C@](C)(O)C3)n2)c(C)c1 | binding | – | competition with immobilised ligand | 1 µM | remaining binding | 3.9% |
| Cc1cc(O)c(-c2ccc([C@@H](C)CN(C)C)cc2)c2c1[nH]c(=O)c1sccc12 | enzyme activity | inhibitor | – | 0.1 µM | inhibition | 3.81% |
| C1=C/COCc2cc(ccc2OCCN2CCCC2)Nc2nccc(n2)-c2cccc(c2)COC/1 | cell-free assay | – | – | 0.1 µM | remaining signal | 13% |
| C[C@H]1CC[C@H](n2c3cnccc3c3cnc(Nc4ccc5c(n4)CCN(C(=O)CO)C5)nc32)CC1 | cell-free assay | – | – | 1 µM | remaining signal | 34% |
| CCCCC(=O)Nc1ccc(-c2ccc3ncn(CCC)c(=O)c3c2)cn1 | binding | – | competition with immobilised ligand | 0.5 µM | remaining binding | 97% |
| CO[C@@H]1[C@H](N(C)C(=O)c2ccccc2)C[C@H]2O[C@]1(C)n1c3ccccc3c3c4c(c5c6ccccc6n2c5c31)C(=O)NC4 | enzyme activity | inhibitor | – | 1 µM | inhibition | 99% |
| N#Cc1ccc(NC(=O)Nc2ccccc2)cc1 | cell-free assay | – | competition with immobilised ligand | 25 µM | remaining binding | 77% |
| CN1CCN(C(=O)c2ccc(NC(=O)Nc3ccc(N(C)c4ccnc(Nc5ccc(CS(C)(=O)=O)cc5)n4)cc3)cc2)CC1 | binding | – | – | 1 µM | remaining binding | 39% |
| C=CC(=O)N1CCC([C@@H]2CCNc3c(C(N)=O)c(-c4ccc(Oc5ccccc5)cc4)nn32)CC1 | enzyme activity | inhibitor | – | 1 µM | inhibition | 24% |
